Experimental data collected from several papers.
Compare with care: the assays were run in different laboratories.
Observed: cell growth or viability

SMILES | cell line | technique | tested at | time | quantity | result
Cc1nc2ccc(Br)cc2c(=O)n1/N=C/c1ccc(C(=O)O)cc1 | LoVo | LDH | 200 µg/mL | 24 h | viability | 61.9%
S=C([S][Au-][P+](CCCCCC[P+]([Au-][S]C(=S)n1cccn1)(c1ccccc1)c1ccccc1)(c1ccccc1)c1ccccc1)n1cccn1 | TK-10 | – | – | – | GI50 | 11 µM
COc1ccc(-c2ccc(-c3ccc(C(=N)N)nc3)s2)cc1 | TK-10 | – | – | – | GI50 | 1.89 µM
Cc1c(-c2cccc(C(F)(F)F)c2)sc2[nH]c(=O)n([C@H](C)c3cccc4ccccc34)c(=O)c12 | NCI-H1650 | fluorescence | 10 µM | – | inhibition | > 80%
Cc1c(CN(C)C(=O)/C=C/c2cnc3c(c2)CC(CCN)C(=O)N3)oc2ccccc12 (stereo not shown) | IMR-90 | resazurin | 30 µM | 72 h | inhibition | 12%
Cc1c(NC(=O)c2ccc(C(C)(C)C)cc2)cccc1-c1cn(C)c(=O)c(Nc2ccc(C(=O)N3CCOCC3)cc2)n1 | U2932 | – | – | 48 h | GI50 | > 10 µM
Cc1nc2ccc(Cl)cc2c(=O)n1NC(=O)CCl | LoVo | LDH | 200 µg/mL | 24 h | viability | 89.5%
Cc1ccc2c(c1)C(=NNc1nnc(Cc3ccccc3)c3ccccc13)C(=O)N2 | HT-29 | – | 30 µM | – | inhibition | 89.1%
COc1cc(-c2ccc(-c3ccc(C(=N)N)nc3)s2)cc(OC)c1OC | TK-10 | – | – | – | GI50 | 3.19 µM
COc1ccc2c(c1)C(=NNc1ncnc3cc(OC)c(OC)cc13)C(=O)N2 | HT-29 | – | 10 µM | – | inhibition | 20.9%
COc1cc(/C=N/n2c(C)nc3ccc(Br)cc3c2=O)ccc1OCc1ccc(Cl)cc1 | LoVo | LDH | 200 µg/mL | 24 h | viability | 80%
C=CC(=O)Nc1cc(-n2c(=O)ccc3cnc4ccc(-c5ccc(NS(C)(=O)=O)cc5)cc4c32)ccc1C | U2932 | – | – | 48 h | GI50 | 2.15 µM
COc1ccc(-c2nc(NN=C3C(=O)Nc4ccc(Cl)cc43)c3ccccc3n2)cc1OC | HT-29 | – | 30 µM | – | inhibition | 5.3%
